In ChEMBL document CHEMBL1139854, “Phenalenone-type compounds from Musa acuminata var. "Yangambi km 5" (AAA) and their activity against Mycosphaerella fijiensis” (J Nat Prod, 2007):
The source made the active and inactive calls. No cut-off for these calls is given here.

How the values were obtained:
Assay type in all cases: functional
[1] = tested on: Pseudocercospora fijiensis; experiment: Growth inhibition of Mycosphaerella fijiensis by microtitre plate photometric assay
In short: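 Mycelial fragments came from monosporic PDA subcultures of several strains grown 15-20 days at 27 °C. They were bead-vortexed, filtered at 100 µm, counted and set to 2 × 10⁴–2 × 10⁶ fragments/mL. Cultures ran in Sabouraud broth with final 0, 5, 10, 20, 30, 40, 50 ppm at 27 °C. OD595 was read daily up to 17 days. IC50 is 50% growth inhibition versus compound-free inoculum.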

[2] = tested on: Pseudocercospora fijiensis; experiment: Inhibition of Mycosphaerella fijiensis mycelial growth at 50 to 100 ppm after 15 days
In short: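 Colonies (2 ± 1 mg) were taken from conidia grown 4 days on PDA. They were placed 20 per dish on PDA holding 10, 50 or 100 ppm compound added in EtOH (max 3.7%). Colony weight was taken at 7 and 15 days (10 colonies each) against EtOH-only blank medium. Run in quadruplicate and analysed by one-way ANOVA.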

[3] = tested on: Pseudocercospora fijiensis; experiment: Inhibition of Mycosphaerella fijiensis spore germination at 50 to 100 ppm
In short: (§1)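 Ascospores were exposed to compound at 10, 50 or 100 ppm for 24 h at 27 °C. Germination and germ-tube length were scored microscopically on 50-150 ascospores. Run in quadruplicate.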

[4] = tested on: Pseudocercospora fijiensis; experiment: Inhibition of Mycosphaerella fijiensis mycelial growth
[5] = tested on: Pseudocercospora fijiensis; experiment: Inhibition of Mycosphaerella fijiensis spore germination; in short: as §1

| Structure (SMILES) | IC50 [1] | Activity [2] | Activity [3] | Activity [4] | Activity [5] |
| --- | --- | --- | --- | --- | --- |
| O=C1C(O)=Cc2cccc3cccc1c23 | 23.4 ppm | Active | Active | – | – |
| COc1ccc(-c2ccc3cccc4c3c2C(=O)C=C4)cc1 | – | – | – | Active | – |
| COC1=Cc2cccc3cccc(c23)C1=O | 19.3 ppm | Active | Active | – | – |
| O=C1C=Cc2cccc3cccc1c23 | – | Active | – | Active | Active |
